Measurements published in ChEMBL document CHEMBL1129531, “2-substituted piperazines as constrained amino acids. Application to the synthesis of potent, non carboxylic acid inhibitors of farnesyltransferase” (J Med Chem, 1996).
Converted amounts (≈) assume the structure as drawn.

Legend:
[1] = molecular target: Protein farnesyltransferase (Homo sapiens, UniProt P49354+P49356); assay: Inhibition of [3H]FPP incorporation into Ha-Ras by Farnesyltransferase; type: protein-complex assay
Procedure, shortened: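 Recombinant human Ha-Ras protein as acceptor, with [³H]FPP as farnesyl donor. Read-out is FTase-catalyzed radiolabel incorporation into Ha-Ras. IC50 is the concentration giving 50% inhibition, reported ±SEM with the number of determinations given.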

[2] = molecular target: Geranylgeranyl transferase type I (Bos taurus, UniProt P29702+Q5EAD5); assay: Inhibition of bovine Geranylgeranyl transferase type I; type: protein-complex assay
Procedure, shortened: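 Type-I GGTase from bovine source. IC50 reported ±SEM with the number of determinations given.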

[3] = Inhibition of anchorage-independent growth of ras-transformed cells in soft agar; type: functional
Procedure, shortened: (§1)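 RAT1 cells transformed with v-ras or v-raf were grown in soft agar with compound. MIC is the minimum concentration reducing the size and number of colonies relative to vehicle-treated control. A v-mos-transformed cell line served as control, tested up to 2.5 µM.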

[4] = tested on: Rat1; assay: Highest nontoxic concentration in RAT1 cells; type: functional
Procedure, shortened: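 Cultured RAT1 cells; viability assessed by viable staining with MTT. Value is the highest nontoxic concentration, i.e. the concentration compatible with ≥90% cell survival.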

[5] = Inhibition of anchorage-independent growth of raf-transformed cells in soft agar; type: functional; procedure, shortened: as §1
[6] = molecular target: Protein farnesyltransferase (Rattus norvegicus, UniProt Q02293+Q04631); assay: Inhibition of post-traslational processing of Ras protein in RAT1 cell line; type: functional, cell-based
Procedure, shortened: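 RAT1 cells transformed with viral Ha-ras were incubated with compound for 24 h, then lysed. Ras was immunoprecipitated and resolved by denaturing gel electrophoresis to detect inhibition of post-translational processing (farnesylation). IC50 derived.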

[7] = Inhibition of human Geranylgeranyl transferase type I
Procedure, shortened: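 Recombinant human GGTase I. IC50 reported ±SEM with the number of determinations given.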

| Compound | IC50 [1] | IC50 [2] | MIC [3] | MIC [5] | IC50 [6] | IC50 [7] | CTE [4] |
| --- | --- | --- | --- | --- | --- | --- | --- |
| CCCC[C@H]1CN(C(=O)c2cccc(C)c2C)CCN1C[C@@H](N)CS | 5 nM | 360 nM | – | – | – | – | – |
| N[C@@H](CS)CN1CCN(C(=O)c2cccc3ccccc23)C[C@@H]1CCOC1CC1 | 1 nM | – | 2.5 µM (≈ 1.03 µg/mL) | – | 500 nM | 3900 nM | 25 µM |
| Cc1cccc(C(=O)N2CCN(C[C@@H](N)CS)CC2)c1C | 160 nM | 2800 nM | – | – | – | – | – |
| CCCC[C@H]1CN(C(=O)c2ccccc2)CCN1C[C@@H](N)CS | 24 nM | – | – | – | – | – | – |

Further compounds by falling IC50 [1], results first:

| IC50 [1] | IC50 [2] | MIC [3] | MIC [5] | IC50 [6] | IC50 [7] | Compound | CTE [4] |
| --- | --- | --- | --- | --- | --- | --- | --- |
| 68 nM | – | – | – | – | – | CC[C@H]1CN(C(=O)c2cccc(C)c2C)CCN1C[C@@H](N)CS | – |
| 3 nM | 10000 nM | 10 µM (≈ 3.88 µg/mL) | > 50 µM | 500 nM | – | COCC[C@H]1CN(C(=O)c2cccc3ccccc23)CCN1C[C@@H](N)CS | >100 µM |
| 1 nM | 160 nM | 10 µM (≈ 3.86 µg/mL) | > 10 µM | 500 nM | – | CCCC[C@H]1CN(C(=O)c2cccc3ccccc23)CCN1C[C@@H](N)CS | 10 µM |
